The values that follow come from ChEMBL document CHEMBL1136151, “Suzuki cross-coupling approaches to the synthesis of bioactive 3-substituted and 5-substituted-4-methoxy-6-methyl-2-pyrones” (Bioorg Med Chem Lett, 2003).

The subject of the first assay is Aspergillus niger. Description: Percent growth of Aspergillus niger after 7 days of incubation. The format is functional. Also noted: concentration or dose not given beside the values. In a few lines:
(§1)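 Fungal plate assay: pyrone dissolved in absolute EtOH at 10mg/mL and pipetted 2 cm offset from the centre of the plate containing the organism. EtOH alone served as control. Growth is recorded as percentage of the organism after 72 h and after 7 days of incubation.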
Compound `CCC/C=C/c1c(OC)cc(=O)oc1C` displayed a Growth of 90%.

On to `CCCCCC/C=C/c1cc(C)oc(=O)c1`, for which the Growth is 94%.

In the case of `CCCC/C=C/c1cc(C)oc(=O)c1`, the Growth is listed as 95%.

For the compound `CCC/C=C/c1c(OC)cc(C)oc1=O`, the Growth is recorded as greater than 95%.

Turning to `CCCC/C=C/c1c(OC)cc(C)oc1=O`, the Growth is 91%.

In turn, `COc1cc(=O)oc(C)c1-c1ccc(C)cc1` came in with a Growth greater than 95%.

In the next assay the test system is Aspergillus niger. In words: Percent growth of Aspergillus niger after 72 hours of incubation. Also noted: concentration or dose not given beside the values. Format: functional. A digest of the protocol: as §1
Compound `CCC/C=C/c1c(OC)cc(=O)oc1C` gave a Growth of 82%.

Turning to `CCCCCC/C=C/c1cc(C)oc(=O)c1`, the Growth was 89%.

Turning to `CCCC/C=C/c1cc(C)oc(=O)c1`, the Growth is recorded as 92%.

Consider `CCC/C=C/c1c(OC)cc(C)oc1=O`, for which the Growth worked out at 93%.

Consider `CCCC/C=C/c1c(OC)cc(C)oc1=O`, for which the Growth is given as 77%.

`COc1cc(=O)oc(C)c1-c1ccc(C)cc1`: the Growth is greater than 90%.

For another assay, the system named is Bacillus subtilis. In words: Antimicrobial activity against Bacillus subtilis was determined after 96 hours of incubation. Format: functional. A digest of the protocol: (§2)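 Disk diffusion: cellulose disks loaded with test compound and placed on bacterial plates, with an EtOH control disk. Incubation 96 h. Read-out is the radius (mm) of the inhibition zone.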
For the compound `CCC/C=C/c1c(OC)cc(=O)oc1C`, the Activity is 16 mm.

`CCCCCC/C=C/c1cc(C)oc(=O)c1` registered an Activity of 18 mm.

`CCCC/C=C/c1cc(C)oc(=O)c1` yielded an Activity of 18 mm.

`CCC/C=C/c1c(OC)cc(C)oc1=O` showed an Activity of 18 mm.

Turning to `CCCC/C=C/c1c(OC)cc(C)oc1=O`, the Activity was found to be 19 mm.

The compound `COc1cc(=O)oc(C)c1-c1ccc(C)cc1` had an Activity of 8 mm.

Another assay concerns Botrytis cinerea. In words: Percent growth of Botrytis cinerea after 7 days of incubation. Also noted: concentration or dose not given beside the values. The format is functional. A digest of the protocol:
as §1
The compound `CCC/C=C/c1c(OC)cc(=O)oc1C` returned a Growth of 100%.

As for `CCCCCC/C=C/c1cc(C)oc(=O)c1`, the Growth amounted to 100%.

Take `CCCC/C=C/c1cc(C)oc(=O)c1`: the Growth stood at 100%.

`CCC/C=C/c1c(OC)cc(C)oc1=O` had a Growth of 100%.

Turning to `CCCC/C=C/c1c(OC)cc(C)oc1=O`, the Growth was 100%.

In turn, `COc1cc(=O)oc(C)c1-c1ccc(C)cc1` gave a Growth of 100%.

The subject of a further assay is Botrytis cinerea. In words: Percent growth of Botrytis cinerea after 72 hours of incubation. Format: functional. On the set-up: concentration or dose not given beside the values. A digest of the protocol: as §1
In the case of `CCC/C=C/c1c(OC)cc(=O)oc1C`, the Growth turned out to be 39%.

As to `CCCCCC/C=C/c1cc(C)oc(=O)c1`, the Growth turned out to be 42%.

The compound `CCCC/C=C/c1cc(C)oc(=O)c1` yielded a Growth of 44%.

Regarding `CCC/C=C/c1c(OC)cc(C)oc1=O`, the Growth was found to be 56%.

`CCCC/C=C/c1c(OC)cc(C)oc1=O` gave a Growth of 51%.

`COc1cc(=O)oc(C)c1-c1ccc(C)cc1` had a Growth of 49%.

A further assay has as its system Candida albicans. Description: Antimicrobial activity against Candida albicans was determined after 48 hours of incubation. Format: functional. A digest of the protocol:
(§3)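 Disk diffusion on yeast plates: cellulose disks carrying test compound, with an EtOH control. Incubation 48 h. The inhibition zone radius is recorded in mm.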
Compound `CCC/C=C/c1c(OC)cc(=O)oc1C` displayed an Activity of 11 mm.

Compound `CCCCCC/C=C/c1cc(C)oc(=O)c1` returned an Activity of 20 mm.

`CCCC/C=C/c1cc(C)oc(=O)c1` displayed an Activity of 24 mm.

`CCC/C=C/c1c(OC)cc(C)oc1=O` showed an Activity of 0 mm.

`CCCC/C=C/c1c(OC)cc(C)oc1=O` came in with an Activity of 0 mm.

Compound `COc1cc(=O)oc(C)c1-c1ccc(C)cc1` displayed an Activity of 0 mm.

Another assay relates to Fusarium oxysporum. Description: Percent growth of Fusarium oxysporum after 7 days of incubation. The format is functional. Also noted: concentration or dose not given beside the values. In a few lines:
as §1
Compound `CCC/C=C/c1c(OC)cc(=O)oc1C` displayed a Growth of 35%.

The compound `CCCCCC/C=C/c1cc(C)oc(=O)c1` yielded a Growth of 30%.

The compound `CCCC/C=C/c1cc(C)oc(=O)c1` registered a Growth of 25%.

Turning to `CCC/C=C/c1c(OC)cc(C)oc1=O`, the Growth is 48%.

In the case of `CCCC/C=C/c1c(OC)cc(C)oc1=O`, the Growth worked out at 48%.

`COc1cc(=O)oc(C)c1-c1ccc(C)cc1` had a Growth of 54%.

The next assay deals with Fusarium oxysporum. In words: Percent growth of Fusarium oxysporum after 72 hours of incubation. The format is functional. On the set-up: concentration or dose not given beside the values. In a few lines:
as §1
In turn, `CCC/C=C/c1c(OC)cc(=O)oc1C` yielded a Growth of 8%.

In turn, `CCCCCC/C=C/c1cc(C)oc(=O)c1` registered a Growth of 5%.

Take `CCCC/C=C/c1cc(C)oc(=O)c1`: the Growth came to 2%.

`CCC/C=C/c1c(OC)cc(C)oc1=O`: the Growth is listed as 8%.

Compound `CCCC/C=C/c1c(OC)cc(C)oc1=O` returned a Growth of 8%.

Consider `COc1cc(=O)oc(C)c1-c1ccc(C)cc1`, for which the Growth is on record as 10%.

A further assay relates to Escherichia coli. In words: Antimicrobial activity against Escherichia coli was determined after 96 hours of incubation. The format is functional. A digest of the protocol: as §2
Regarding `CCC/C=C/c1c(OC)cc(=O)oc1C`, the Activity worked out at 17 mm.

Take `CCCCCC/C=C/c1cc(C)oc(=O)c1`: the Activity is 20 mm.

Consider `CCCC/C=C/c1cc(C)oc(=O)c1`, for which the Activity was 18 mm.

In turn, `CCC/C=C/c1c(OC)cc(C)oc1=O` showed an Activity of 21 mm.

In turn, `CCCC/C=C/c1c(OC)cc(C)oc1=O` yielded an Activity of 20 mm.

For the compound `COc1cc(=O)oc(C)c1-c1ccc(C)cc1`, the Activity was 6 mm.

For the next assay, the system named is Globisporangium mamillatum. Description: Percent growth of Pythium mammillatum after 7 days of incubation. The format is functional. On the set-up: concentration or dose not given beside the values. In a few lines: as §1
Regarding `CCCC/C=C/c1cc(C)oc(=O)c1`, the Growth came out at 100%.

As for `CCC/C=C/c1c(OC)cc(C)oc1=O`, the Growth is 100%.

Regarding `CCCC/C=C/c1c(OC)cc(C)oc1=O`, the Growth was 100%.

Another assay concerns Globisporangium mamillatum. Description: Percent growth of Pythium mammillatum after 7 days of incubation; NT=Not tested. Format: functional. In a few lines:
as §1
Turning to `CCC/C=C/c1c(OC)cc(=O)oc1C`, the Growth is given as 100%.

Turning to `COc1cc(=O)oc(C)c1-c1ccc(C)cc1`, the Growth was 100%.

The next assay concerns Globisporangium mamillatum. Description: Percent growth of Pythium mammillatum after 72 hours of incubation. Format: functional. On the set-up: concentration or dose not given beside the values. In a few lines:
as §1
Compound `CCC/C=C/c1c(OC)cc(=O)oc1C` yielded a Growth of 43%.

The compound `CCCC/C=C/c1cc(C)oc(=O)c1` displayed a Growth of 30%.

`CCC/C=C/c1c(OC)cc(C)oc1=O` returned a Growth of 43%.

For the compound `CCCC/C=C/c1c(OC)cc(C)oc1=O`, the Growth was 35%.

The subject of the next assay is Globisporangium ultimum. In words: Percent growth of Pythium ultimum after 7 days of incubation. Format: functional. Also noted: concentration or dose not given beside the values. In a few lines: as §1
Take `CCC/C=C/c1c(OC)cc(=O)oc1C`: the Growth was determined as 100%.

`CCCCCC/C=C/c1cc(C)oc(=O)c1`: the Growth is 100%.

In the case of `CCCC/C=C/c1cc(C)oc(=O)c1`, the Growth stood at 100%.

Compound `CCC/C=C/c1c(OC)cc(C)oc1=O` gave a Growth of 80%.

`CCCC/C=C/c1c(OC)cc(C)oc1=O` returned a Growth of 57%.

Another assay has as its system Globisporangium ultimum. In words: Percent growth of Pythium ultimum after 72 hours of incubation. On the set-up: concentration or dose not given beside the values. Format: functional. In a few lines: as §1
`CCC/C=C/c1c(OC)cc(=O)oc1C`: the Growth was determined as 100%.

In turn, `CCCCCC/C=C/c1cc(C)oc(=O)c1` had a Growth of 100%.

Regarding `CCCC/C=C/c1cc(C)oc(=O)c1`, the Growth stood at 96%.

In turn, `CCC/C=C/c1c(OC)cc(C)oc1=O` had a Growth of 67%.

As to `CCCC/C=C/c1c(OC)cc(C)oc1=O`, the Growth was determined as 37%.

Another assay concerns Schizosaccharomyces pombe. In words: Antimicrobial activity against Schizosaccharomyces pombe was determined after 48 hours of incubation. Format: functional. A digest of the protocol: as §3
As for `CCC/C=C/c1c(OC)cc(=O)oc1C`, the Activity is 20 mm.

Turning to `CCCCCC/C=C/c1cc(C)oc(=O)c1`, the Activity worked out at 29 mm.

In turn, `CCCC/C=C/c1cc(C)oc(=O)c1` came in with an Activity of 40 mm.

In turn, `CCC/C=C/c1c(OC)cc(C)oc1=O` came in with an Activity of 13 mm.

In the case of `CCCC/C=C/c1c(OC)cc(C)oc1=O`, the Activity worked out at 0 mm.

Consider `COc1cc(=O)oc(C)c1-c1ccc(C)cc1`, for which the Activity was found to be 20 mm.

Another assay concerns Saccharomyces cerevisiae. In words: Antimicrobial activity against Saccharomyces cerevisiae was determined after 48 hours of incubation. The format is functional. In a few lines:
as §3
In the case of `CCC/C=C/c1c(OC)cc(=O)oc1C`, the Activity is reported as 10 mm.

The compound `CCCCCC/C=C/c1cc(C)oc(=O)c1` showed an Activity of 0 mm.

`CCCC/C=C/c1cc(C)oc(=O)c1` yielded an Activity of 0 mm.

The compound `CCC/C=C/c1c(OC)cc(C)oc1=O` had an Activity of 0 mm.

`CCCC/C=C/c1c(OC)cc(C)oc1=O` yielded an Activity of 0 mm.

On to `COc1cc(=O)oc(C)c1-c1ccc(C)cc1`, for which the Activity came to 0 mm.

In the next assay the test system is Thanatephorus cucumeris. Description: Percent growth of Rhizoctonia solani after 7 days of incubation. Format: functional. Also noted: concentration or dose not given beside the values. In a few lines:
as §1
With `CCC/C=C/c1c(OC)cc(=O)oc1C`, the Growth is given as 100%.

Consider `CCCCCC/C=C/c1cc(C)oc(=O)c1`, for which the Growth was found to be 100%.

The compound `CCCC/C=C/c1cc(C)oc(=O)c1` yielded a Growth of 100%.

Take `CCC/C=C/c1c(OC)cc(C)oc1=O`: the Growth was determined as 100%.

The compound `CCCC/C=C/c1c(OC)cc(C)oc1=O` had a Growth of 100%.

Turning to `COc1cc(=O)oc(C)c1-c1ccc(C)cc1`, the Growth was found to be 100%.

A further assay relates to Thanatephorus cucumeris. Description: Percent growth of Rhizoctonia solani after 72 hours of incubation. Format: functional. Also noted: concentration or dose not given beside the values. A digest of the protocol: as §1
As for `CCC/C=C/c1c(OC)cc(=O)oc1C`, the Growth came to 50%.

As for `CCCCCC/C=C/c1cc(C)oc(=O)c1`, the Growth was 44%.

Take `CCCC/C=C/c1cc(C)oc(=O)c1`: the Growth was found to be 36%.

Take `CCC/C=C/c1c(OC)cc(C)oc1=O`: the Growth worked out at 44%.

Compound `CCCC/C=C/c1c(OC)cc(C)oc1=O` came in with a Growth of 43%.

Take `COc1cc(=O)oc(C)c1-c1ccc(C)cc1`: the Growth is 61%.

In a further assay the test system is Staphylococcus aureus. Description: Antimicrobial activity against Staphylococcus aureus was determined after 96 hours of incubation. The format is functional. A digest of the protocol: as §2
`CCC/C=C/c1c(OC)cc(=O)oc1C` returned an Activity of 0 mm.

For the compound `CCCCCC/C=C/c1cc(C)oc(=O)c1`, the Activity stood at 18 mm.

`CCCC/C=C/c1cc(C)oc(=O)c1` gave an Activity of 0 mm.

For `CCC/C=C/c1c(OC)cc(C)oc1=O`, the Activity is 0 mm.

For `CCCC/C=C/c1c(OC)cc(C)oc1=O`, the Activity was 21 mm.

Consider `COc1cc(=O)oc(C)c1-c1ccc(C)cc1`, for which the Activity was 0 mm.
